High-throughput results from PubChem.
In the library only some 1.2% were active in any assay of this set; here they are far more common.
CHO-K1 Ca PAM – M1 PAM counterscreen hit in parental CHO-K1 cells; hit rate 0.02% among 360,000; activation, % at 3 µM; ATP EC20, Fluo-8 calcium fluorescence; 0% at ATP EC20, 100% at ATP max; AID 602247;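 active = activation above the run cutoff, the mean activation of all test compounds plus 3 SD, cut at about 40% in these data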;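 note: peak over basal fluorescence ratio in a 140 s read after ATP addition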
M1 ag parental – M1 agonist counterscreen hit in parental CHO-K1 cells | Fluo-8 calcium fluorescence; scaled to maximal ATP response, vehicle zero | activation, % at 3 µM | hit rate 0.48% among 360,000 | AID 602248; in the data active = activation above about 15%;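 note: untransfected CHO-K1 host cells lacking M1 receptor as counterscreen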
TRPN1 ag – zebrafish TRPN1 (NompC) channel agonism; AID 1424; hit rate 0.18% among 220,000; activation, % at 3 µM; HEK293 zebrafish TRPN1-YFP, Fluo-8 calcium fluorescence; 100% = response to 87 µM carbachol;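 active = activation above its plate's cutoff, the mean activation of test wells on that plate plus 3 SD, cut at about 19% in these data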;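 note: 0% = DMSO alone and 100% = 87 µM carbachol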
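Assay system: Zebrafish TRPN1-YFP in HEK293 cells | Incubation: Dye loading 1 h at 37 °C, then 30 min room temperature | Measured by: Kinetic Fluo-8 fluorescence, ex 470-495, em 515-575 nm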
CHO-K1 Ca antag – M1 antagonist counterscreen hit in parental CHO-K1 cells; ATP-induced calcium, Fluo-8 fluorescence; inhibition, % at 3 µM; hit rate 0.6% among 360,000; AID 602250;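 active = inhibition above a per-plate cutoff, the plate's mean sample inhibition plus 3 SD, cut at about 24% in these data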;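 note: 0% = DMSO plus EC80 ATP and 100% = DMSO alone without ATP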
TRPML3 agonist – agonists of human TRPML3 channel; activation, % at 3 µM; HEK293 TRPML3-YFP, Fluo-8 calcium fluorescence; 100% = the carbachol control signal; hit rate 0.29% among 220,000;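 active = activation above its plate's cutoff, the mean activation of the plate's test wells plus 3 SD, cut at about 12% in these data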;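 note: 0% = DMSO only wells and 100% = carbachol wells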
Target sequence (Q8TDD5 whole entry, looked up): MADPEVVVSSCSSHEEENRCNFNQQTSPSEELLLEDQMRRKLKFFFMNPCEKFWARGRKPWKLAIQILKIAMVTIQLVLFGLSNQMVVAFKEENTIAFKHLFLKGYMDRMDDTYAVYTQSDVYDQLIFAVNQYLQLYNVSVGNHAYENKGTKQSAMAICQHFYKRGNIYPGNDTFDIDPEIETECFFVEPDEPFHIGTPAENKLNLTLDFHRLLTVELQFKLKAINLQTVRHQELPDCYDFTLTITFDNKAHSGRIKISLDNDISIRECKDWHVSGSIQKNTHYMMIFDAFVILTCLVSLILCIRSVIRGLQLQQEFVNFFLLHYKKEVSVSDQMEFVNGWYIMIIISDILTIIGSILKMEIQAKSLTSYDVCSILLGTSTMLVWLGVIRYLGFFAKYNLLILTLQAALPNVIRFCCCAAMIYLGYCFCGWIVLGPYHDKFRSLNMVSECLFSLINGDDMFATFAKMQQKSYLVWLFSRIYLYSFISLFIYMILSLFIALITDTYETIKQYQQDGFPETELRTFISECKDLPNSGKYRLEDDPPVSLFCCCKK
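Test system: HEK293 cells stably carrying human TRPML3-YFP; Doses: single dose, 3 µM final nominal compound, 0.3% DMSO final; Schedule: dye loading 1 h 37 °C then 30 min ambient, 125 s read; Technique: Fluo-8 calcium fluorescence; Benchmarks: high control carbachol 87 µM, low control DMSO.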
Starred values were filed as active, the others as inactive; / = not tested or not shown.

SMILES | CHO-K1 Ca PAM | M1 ag parental | TRPN1 ag | CHO-K1 Ca antag | TRPML3 agonist
CC(C)CCOc1cccc(OCC(=O)Nc2ccncc2)c1 | -15.4 | 13.9 | / | 27.8* | /
c1cc(-c2n[nH]c(-c3ccncc3)n2)ccn1 | 3.4 | 19.6* | / | -1.2 | /
COc1cc(OC)nc(Nc2nc(C(N)Cc3ccc(C(F)(F)F)cc3)cs2)n1 (centres undefined) | 16.4 | 4.9 | / | 4.5 | /
NNC(=O)c1[nH]c2ccc([N+](=O)[O-])cc2c1-c1ccccc1 | 11.2 | 2.5 | / | -9.4 | /
Cn1nnnc1SCCNCc1cc(Cl)ccc1OCc1ccccc1 | 3.2 | 7.7 | -1.4 | -2.6 | -0.6
Cc1nn(CCO)c2nc(-c3cccs3)cc(C(F)(F)F)c12 | -11.7 | 0.2 | -1.0 | 24.0* | 0.9
Cn1ccc2c(-c3ccc(F)cc3)cc3c(c21)C1CCC3C1 (centres undefined) | 7.5 | 1.4 | / | -1.4 | /
Cc1cc(C)c2c(=O)[nH]c(SCC(=O)N3CCOCC3)nc2n1 | -0.2 | 16.9* | 0.3 | 16.6 | 0.4
O=C(Nc1nc2ccccc2[nH]1)C1CC1 | -9.6 | -0.3 | -0.2 | -4.7 | -0.1
Fc1ccc(Cn2cc(C(=S)N3CCOCC3)c3ccccc32)cc1 | 2.4 | 22.5* | 0.3 | 8.9 | 0.4
CCCc1nc(NCc2ccncc2)c2nnn(Cc3ccccc3F)c2n1 | 19.2 | 1.3 | -1.4 | -4.7 | -0.2
Cc1cc(OCC(=O)Nc2ccc(N3CCN(C(=O)c4ccco4)CC3)cc2)cc(C)c1Cl | 5.6 | 2.4 | 2.5 | -8.5 | 0.6
CCOc1cc(OCC)cc(C(=O)N2CCC[C@H]2C(=O)N2CCC[C@H]2C(=O)NCc2ccc(F)cc2F)c1 | 22.9 | 1.5 | / | -30.4 | /
CCCC1C2C(=O)N(c3cccc(C)c3)C(=O)C2ON1c1ccccc1 (centres undefined) | 7.0 | 16.8* | -0.8 | -0.4 | 3.6
O=S(=O)(Nc1nc2ccccc2nc1NCc1ccco1)c1ccc(F)cc1 | 14.1 | 3.8 | 2.9 | -3.0 | -0.1
Cc1ccc(N=C2C(=O)Nc3ccc(C)c(Br)c32)cc1 | 5.0 | 0.7 | / | -9.3 | /
COc1ccc(C(=O)/C=C\c2ccc(NC(=O)c3cccs3)cc2)cc1 | -8.3 | 0.3 | 2.6 | 26.8* | 0.5
Cc1cc(N2CCCC2)c(F)cc1/C=C\[N+](=O)[O-] | -2.4 | 25.0* | 14.9 | 28.1* | 9.0
CC(C)CN(C(=O)c1ccc(=O)n(C)n1)c1nc2ccccc2s1 | -7.2 | -0.3 | -1.6 | 23.7* | 0.9
COc1ccc(C)c2sc(N(CCCN(C)C)C(=O)c3ccc(S(=O)(=O)N4CCc5ccccc5C4)cc3)nc12 | 7.8 | 18.8* | / | 10.1 | /
CC1CCN(C(=O)CNC(=O)c2ccc(Cl)cc2Cl)CC1 | -6.2 | -0.1 | -0.3 | 31.4* | 0.5
Cc1ccc(N2C(=O)c3cccc(Oc4ccc(Cl)cc4)c3C2=O)c(C)c1 | 7.2 | 0.4 | 2.1 | -12.1 | 0.2
O=C(c1cccc(Cl)c1)N1CCN(c2ccccn2)CC1 | -5.6 | 0.6 | 0.3 | 15.0 | 0.1
CCc1sc(C(=O)NCCc2ccc(S(N)(=O)=O)cc2)cc1Br | -12.2 | -0.2 | -1.7 | 28.6* | -0.8
Cc1c(C(=O)/C=C/c2ccccc2F)c2cc(O)ccc2n1C | 9.7 | 0.2 | / | 1.5 | /
SMILES | CHO-K1 Ca PAM | M1 ag parental | TRPN1 ag | CHO-K1 Ca antag | TRPML3 agonist
CCOC(=O)c1ccc(NC(=S)NCCc2ccccc2F)cc1 | -14.0 | 15.4* | 6.5 | 24.6* | 3.7
CN(C(=O)COC(=O)C1CCN(S(=O)(=O)c2ccc3c(c2)OCCO3)CC1)C1CCCCC1 | -20.3 | 0.4 | / | 26.5* | /
COCCOC(=O)c1[nH]c2c(c1C)C(=O)CC(c1ccc(N(C)C)cc1)C2 (centres undefined) | 5.5 | 16.5* | 2.0 | 6.2 | -0.3
C[C@@H]1CN([C@@H](C)CO)C(=O)c2cc(Br)cnc2O[C@H]1CN(C)C(=O)Nc1ccccc1 | 11.2 | 0.4 | / | -8.8 | /
COc1ccccc1Cc1c(-c2cccc(Cl)c2)nc2ccc(Br)cn12 | -7.3 | 0.2 | / | 5.8 | /
O=C(Nc1ccc2c(c1)OCO2)c1csc([C@@H]2O[C@H](CO)[C@H](O)[C@H](O)[C@H]2O)n1 | -7.2 | -0.3 | / | 3.2 | /
CC(C)Cc1ccc(C(C)C(=O)Nc2ccc(O)cc2)cc1 (centres undefined) | 6.1 | 29.3* | 44.6* | 34.1* | 22.0*
Oc1ccccc1-c1cc(C(F)(F)C(F)F)[nH]n1 | 1.1 | 8.9 | 1.6 | -11.3 | 0.6
O=C1NC[C@@H](CCCCN2C[C@H](Cc3ccc(O)cc3)N(CC3CCCCC3)C(=O)C2=O)N(CCC2CCCCC2)C1=O | 8.1 | 63.0* | / | -9.2 | /
CC1(C(=O)NS(=O)(=O)c2cccc(F)c2)CCN1C(=O)CC1CCCCC1 (centres undefined) | 21.6 | 1.4 | / | -9.9 | /
CCC(=O)N1CCC1(C)C(=O)Nc1cccc2cccnc12 (centres undefined) | 19.3 | 0.2 | / | -9.0 | /
O=C(Cc1ccc(S(=O)(=O)N2CCOCC2)s1)N1CCN(c2cccc(C(F)(F)F)c2)CC1 | -4.8 | 17.7* | / | 19.4 | /
CCOc1ccccc1OCC(=O)OCC(=O)c1c(N)n(CC(C)C)c(=O)n(C)c1=O | -6.6 | 17.0* | / | 11.5 | /
NC(=O)CSc1nc2ccccc2n1-c1ccccc1 | 17.3 | 4.2 | -0.9 | -9.6 | -0.5
COc1cc2c(cc1OC)CN(C(=S)Nc1cccc(Cl)c1C)CC2 | -11.3 | 3.7 | 4.6 | -2.9 | 2.7
O=C(COc1ccc(-c2ccccc2)cc1)Nc1cccnc1 | -10.7 | 17.8* | / | 14.9 | /
S=C(Nc1ccc2nsnc2c1)NC1CCCCC1 | 0.2 | 4.3 | 1.0 | -10.8 | 0.6
CN(C)c1ccc2c3c(cccc13)C(=O)N(c1ccccc1)C2=O | / | / | 4.3 | / | 1.3
Cc1ccccc1NC(=O)C1CCCN(c2nnc(N3CCCC3=O)s2)C1 (centres undefined) | -12.2 | -0.5 | / | 25.7* | /
CCOC(=O)C1(Cc2ccccc2)CCCN(Cc2cnn(CC)c2)C1 (centres undefined) | 15.2 | -0.1 | 0.7 | -13.7 | 0.0
FC(F)(F)c1cccc(NC(=S)NC2CCCC2)c1 | -15.7 | 9.4 | 12.2 | 24.6* | 6.6
O=c1[nH]c2ccc(N/C(=N/S(=O)(=O)c3ccccc3)c3ccccc3)cc2[nH]1 | -12.9 | -0.1 | -0.2 | 27.3* | 0.5
COc1cc(OC)c(OC)cc1CNCCSc1nnnn1C | 10.9 | 18.8* | -1.0 | 0.9 | 0.7
O=C1COc2ccc(S(=O)(=O)CCC(=O)N3CCN(c4cccc(C(F)(F)F)c4)CC3)cc2N1 | 7.1 | 17.0* | / | 17.2 | /
COc1ccc(Cc2c(-c3ccccc3)nc3ccc(Br)cn23)c(C)c1 | -3.5 | 0.4 | / | 9.4 | /
Cc1nn(CC(O)CN2c3ccccc3Sc3ccccc32)c(C)c1Br (centres undefined) | -5.3 | 18.4* | -1.4 | -13.5 | 1.3
O=C(c1ccoc1)N1CCCC(Nc2ccc(F)c(F)c2)C1 (centres undefined) | -16.8 | 0.0 | / | 4.7 | /
O=C(c1cc(=O)[nH]c2ccccc12)N1CCN(S(=O)(=O)c2ccc3ccccc3c2)CC1 | -5.0 | 2.9 | 2.0 | 25.6* | 0.3
O=S(=O)(c1ccc(NC(=S)NC2CCCC2)cc1)N1CCCC1 | -10.3 | 4.2 | 6.0 | 24.9* | 4.0
